Measurements published in ChEMBL document CHEMBL3102809, “Investigation of fluorinated and bifunctionalized 3-phenylchroman-4-one (isoflavanone) aromatase inhibitors” (Bioorg Med Chem, 2014).
Active and inactive are the calls of the source. No cut-off for these calls is given here.

How the values were obtained:
Aromatase [1] = molecular target: T1, Aromatase (Homo sapiens, UniProt P11511); assay: Inhibition of human recombinant aromatase expressed in baculovirus-infected cell system using 7-methoxy-trifluoromethylcoumarin as substrate after 30 mins by fluorescence assay
T1 sequence (P11511 whole entry): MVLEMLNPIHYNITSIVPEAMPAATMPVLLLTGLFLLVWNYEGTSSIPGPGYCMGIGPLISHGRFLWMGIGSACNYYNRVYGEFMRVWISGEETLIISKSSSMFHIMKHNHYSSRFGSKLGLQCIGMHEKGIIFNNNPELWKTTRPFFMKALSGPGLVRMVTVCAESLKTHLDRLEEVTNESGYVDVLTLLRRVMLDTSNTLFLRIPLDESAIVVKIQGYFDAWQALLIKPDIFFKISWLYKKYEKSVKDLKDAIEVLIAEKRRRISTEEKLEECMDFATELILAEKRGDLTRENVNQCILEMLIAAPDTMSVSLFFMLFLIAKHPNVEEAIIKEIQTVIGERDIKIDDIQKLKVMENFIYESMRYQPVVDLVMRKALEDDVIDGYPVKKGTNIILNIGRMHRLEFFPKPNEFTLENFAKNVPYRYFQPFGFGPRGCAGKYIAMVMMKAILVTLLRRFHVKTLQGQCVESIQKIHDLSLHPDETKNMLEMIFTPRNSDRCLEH

MCF7 [2] = assay: Cytotoxicity against estrogen-dependent human MCF7 cells after 72 hrs by MTT assay; assay type: functional, cell-based; settings: for IC50: MCF7, 72 h
[3] = Ratio of IC50 for human MCF7 cells to IC50 for human recombinant aromatase
MCF7 [4] = assay: Cytotoxicity against […] human MCF7 cells after 72 hrs by MTT assay; assay type: functional, cell-based
Outline: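 MCF-7 cells were raised without estrogen and without phenol red. They were seeded at 15,000/well, incubated overnight at 37 °C, then treated 72 h with freshly dissolved compounds. Viability was read by MTT (4 h), with DMSO solubilization and absorbance at 570 nm, and IC50 was calculated.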

Aromatase [5] = molecular target: T1, Aromatase

Structure (SMILES)	IC50 (Aromatase [1]; read-out: IC50)	Ratio IC50 [3]	also measured
O=C1c2ccccc2OCC1c1cc(F)cc(F)c1 (configuration not stated)	20 µM		
O=C1c2ccccc2OCC1c1cccnc1 (configuration not stated)			IC50 (MCF7 [2]): 31 µM
O=C1c2cc(F)cc(F)c2OCC1c1ccccc1 (configuration not stated)		2	IC50 (Aromatase [1]): Not Active
COc1ccc2c(c1)C(=O)C(c1cccnc1)CO2 (configuration not stated)	2.5 µM		growth inhibition (GI) (MCF7 [4]): inactive; growth inhibition (GI) (MCF7 [2]): inactive
O=C1c2ccccc2OCC1c1ccc(C(F)(F)F)cc1 (configuration not stated)		2	IC50 (Aromatase [1]): Not Active
O=c1c(-c2ccccc2)coc2ccccc12 [ISOFLAVONE]			IC50 (Aromatase [5]): Not Active
COc1ccc2c(c1)C(=O)C(c1ccc(Oc3ccccc3)cc1)CO2 (configuration not stated)			IC50 (Aromatase [1]): Not Active
O=C1c2cc(Br)ccc2OCC1c1ccccc1 (configuration not stated)			IC50 (MCF7 [2]): 100 µM
O=C1c2cc(F)ccc2OCC1c1ccccc1 (configuration not stated)		2	
O=C1c2ccccc2OCC1c1ccc(-c2ccccc2)cc1 (configuration not stated)			growth inhibition (GI) (MCF7 [2]): inactive
O=C1c2cccc(F)c2OCC1c1cccnc1 (configuration not stated)	67.1 µM		IC50 (MCF7 [2]): 43 µM
O=C1c2cc(F)ccc2OCC1c1cccnc1 (configuration not stated)	0.8 µM		growth inhibition (GI) (MCF7 [2]): inactive

Second part, led by results:

IC50 (Aromatase [1]; read-out: IC50)	Structure (SMILES)	Ratio IC50 [3]	also measured
24 µM	O=C1c2ccccc2OCC1c1ccccc1F (configuration not stated)	2	
33 µM	O=C1c2ccccc2OCC1c1ccc(F)cc1 (configuration not stated)	2	
15 µM	O=C1c2cccc(F)c2OCC1c1ccccc1 (configuration not stated)	2	
190 µM	O=C1c2c(ccc3ccccc23)OCC1c1ccc(Oc2ccccc2)cc1 (configuration not stated)		
35 µM	O=C1c2ccccc2OCC1c1cccc(F)c1 (configuration not stated)	2	
